From PubChem
This is a sample that favours compounds with a hit; in the whole collection about 1.8% have one here.
TPT1 inhibitor = C. albicans TPT1 enzyme inhibition | recombinant caTPT1, FP RNA substrate dephosphorylation | inhibition, % at 5 µM | 300,000 compounds, 0.81% hits;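 active means inhibition above the mean of all tested compounds plus 3 SD, set per screening campaign, cut at about 24% in these data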;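 further: plate controls were DMSO alone for no effect and ferristatin control at 100 nM for full effect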
UBC9 SUMO inh = inhibitors of human SUMOylation (UBC9) | P63279 | HTRF SUMOylation assay, SAE1/SAE2 + UBC9, in vitro | inhibition, % at 35 µM | 290,000 compounds, 0.36% hits; in the data active means inhibition above about 50%, passing the limit was not always enough
Rpn11 inh = Rpn11 (human) deubiquitinase inhibition; human 26S proteasome, Ub4-pepOG fluorescence polarization; 20S core pre-blocked with epoxomicin; calls only at 20 µM; 360,000 compounds, 0.59% hits; O00487;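 active means inhibition at 20 µM, scaled to each plate's controls, above about 33%, limit read from the data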
Target sequence (O00487 whole entry, looked up): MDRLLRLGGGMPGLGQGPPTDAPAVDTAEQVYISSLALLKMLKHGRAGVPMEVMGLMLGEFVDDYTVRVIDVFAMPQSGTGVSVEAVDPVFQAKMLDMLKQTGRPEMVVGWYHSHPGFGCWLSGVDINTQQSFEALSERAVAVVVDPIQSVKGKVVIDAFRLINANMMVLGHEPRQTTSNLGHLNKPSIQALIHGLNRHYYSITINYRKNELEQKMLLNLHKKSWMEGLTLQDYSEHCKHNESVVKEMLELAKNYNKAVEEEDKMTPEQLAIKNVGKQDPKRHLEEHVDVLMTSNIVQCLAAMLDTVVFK
SENP1 inh = SENP1 (human) catalytic domain inhibition | Q9P0U3 | AID 624204 | 360,000 compounds, 0.21% hits | inhibition, % at 10 µM | recombinant SENP1 catalytic domain, CyPet-SUMO1-YPet FRET cleavage;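 active means inhibition at least 30% at 10 µM, raw YFP signal under a set limit, fluorescence ratio 0.5 to 1.5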;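 further: 0% = enzyme with DMSO and 100% = no enzyme wells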
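Assay system: hSENP1 catalytic domain, recombinant. Amount: SENP1 enzyme, 20 pM final. Schedule: 50 min reaction, RT, dark. Technique: FRET, CFP and YFP emission. Control set: no-enzyme wells low, DMSO-plus-enzyme wells high control.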
HNF4A DNA FP = change in binding of human HNF4 alpha to DNA; P41235; HNF4a-FITC DNA binding, fluorescence polarization, 1 h; activity change, % at 10 µM; 360,000 compounds, 0.3% hits; AID 1224865; in the data active means activity change above about 30%, passing the limit was not always enough
CSN inh = CSN deneddylation inhibition; AID 651999; Q92905; Purified CSN, SCF-Nedd8-OG deneddylation, fluorescence polarization; inhibition, % at 12.5 µM; 360,000 compounds, 0.38% hits;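 active means pattern-corrected inhibition above about 35%, with an unprinted fluorescence ratio check between 0.5 and 1.5, limit read from the data, passing the limit was not always enough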;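 further: 0% = enzyme with substrate and 100% = substrate without enzyme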
Target sequence (Q92905 whole entry, looked up, one chain of several): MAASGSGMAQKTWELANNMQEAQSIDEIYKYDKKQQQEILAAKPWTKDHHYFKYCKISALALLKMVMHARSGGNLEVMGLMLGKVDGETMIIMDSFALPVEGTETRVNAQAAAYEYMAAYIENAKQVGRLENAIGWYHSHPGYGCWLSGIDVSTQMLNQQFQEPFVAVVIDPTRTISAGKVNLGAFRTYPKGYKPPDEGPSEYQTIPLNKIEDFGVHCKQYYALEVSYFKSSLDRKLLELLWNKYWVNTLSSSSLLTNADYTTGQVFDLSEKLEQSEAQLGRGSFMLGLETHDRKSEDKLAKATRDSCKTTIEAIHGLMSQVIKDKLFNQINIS
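Material: human Csn5 produced in HEK293T cells; Input: enzyme 0.24 nM; Reagent: SCFSkp2-Nedd8OG substrate at 10 nM final; Dosing: 12.5 µM compound; Incubation: 90 min reaction at room temperature; Detection: fluorescence polarization of the substrate; Evaluation: % inhibition of substrate cleavage by Csn5; Control set: substrate-only high control, full reaction low control.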
Rpn11 inh conf = Rpn11 inhibition confirmation, single concentration | shares compounds with Rpn11 inh | purified human 26S proteasome, Ub4-pepOG fluorescence polarization; proteasome pretreated with epoxomicin | inhibition, % at 20 µM | 1,900 compounds, 29% hits | AID 602318
MMP-2 inh = MMP-2 (human) inhibition counter-screen. shares compounds with Rpn11 inh. recombinant MMP-2, FRET peptide cleavage fluorescence. inhibition, % at 20 µM. 1,900 compounds, 4% hits. AID 602330;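 further: human MMP-2 activated beforehand with APMA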
Thrombin inh = blocks bovine thrombin, flagging nonselective RPN11 hits; shares compounds with Rpn11 inh; bovine thrombin cleavage of Ub4-pepOG, fluorescence polarization; inhibition, % at 20 µM; 1,900 compounds, 13% hits; AID 602333;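 active means mean inhibition at least 40% at 20 µM, or signal 3 deviations below plate average, so some actives read negative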;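 further: plate controls were thrombin with DMSO for no effect and buffer wells lacking thrombin for full effect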
Numbers without * were called inactive; i = inactive; nt = not tested or not shown; + = active, no number. Unless noted, no stated cut-off is given here; in the data, active means inhibition above about 40%; inactive means the rest.

SMILES | TPT1 inhibitor | UBC9 SUMO inh | Rpn11 inh | SENP1 inh | HNF4A DNA FP | CSN inh | Rpn11 inh conf | MMP-2 inh | Thrombin inh
C/C(=N\NC(=O)c1cc2ccccc2cc1O)c1ccccn1 | 2 | nt | i | 16 | -2 | 2 | nt | nt | nt
Cc1ccc(N(CC(=O)N/N=C/c2cccs2)S(C)(=O)=O)cc1 | -6 | 14 | + | 2 | 7 | -7 | -9 | -54 | -25
Clc1ccc(OCCSCc2nc3ccccc3[nH]2)cc1 | 16 | -18 | + | 35 | 27 | 11 | 26 | -9 | 15
O=C(CCN1CCCC1)c1cccs1 | -1 | 10 | i | 3 | -2 | -1 | nt | nt | nt
NS(=O)(=O)c1ccc(N/C=C\C(=O)c2ccc3ccccc3c2)cc1 | 11 | 8 | + | -77 | -2 | 14 | 67* | 38 | -12
CC1(C)Cc2c(C#N)c(NCCCO)nc(-c3ccccc3)c2CO1 | -5 | 20 | + | -5 | 28* | 0 | -10 | -26 | -14
CCN(CC)c1cc(C(F)(F)F)nc(-c2ccccn2)n1 | 2 | 7 | + | 1 | 4 | 0 | -11 | -12 | -21
O=C(Cc1ccccc1)Nc1ccc(N2CCOCC2)cc1 | 0 | 1 | i | 1 | 2 | -4 | nt | nt | nt
O=C(COC(=O)Cc1ccsc1)NCc1ccccc1 | 1 | -1 | + | 2 | 0 | -1 | -3 | -15 | -18
O=C(N/N=C/c1ccc2c(c1)OCO2)c1cc(-c2ccccc2)nc2ccccc12 | 2 | 6 | i | -1 | 0 | -1 | nt | nt | nt
COc1ccc(C2C(C(=O)c3ccc(C)o3)=C(O)C(=O)N2Cc2cccnc2)cc1OC (stereo not given) | -2 | 10 | i | -6 | 3 | 3 | nt | nt | nt
C/C(C/C(C)=C1/SC(=S)NC1=O)=C1\SC(=S)NC1=O | nt | 36 | + | -2 | -15 | 35 | 41* | 16 | -61
Cn1nc([N+](=O)[O-])nc1Sc1cccc2cccnc12 | -2 | -9 | + | -1 | -5 | 0 | 8 | -33 | -11
N#C/C(=C\c1ccc(O)c([N+](=O)[O-])c1)c1nc2ccccc2s1 | nt | 22 | + | 32* | 21 | 11 | 42* | 72* | 15
Cc1c(C(=O)N2CCOCC2)sc(NC(=O)c2ccc3c(c2)OCO3)c1C#N | 4 | 10 | + | -86 | 5 | 10 | -4 | 5 | -17
CN1C/C(=C/c2ccncc2)C(=O)/C(=C/c2ccncc2)C1 | -2 | 0 | i | 0 | 0 | 4 | nt | nt | nt
CC12C=CC(=O)C=C1CCC1C2CCC2(C)C(C(=O)CO)CCC12 (stereo not given) | nt | nt | i | 3 | 4 | 4 | nt | nt | nt
COC(=O)c1ccccc1NC(=O)C(C)c1ccc([N+](=O)[O-])cc1 (stereo not given) | 1 | 0 | i | -1 | -1 | 1 | nt | nt | nt
CC(NC(=O)COc1ccccc1F)C1CC2CCC1C2 (stereo not given) | 1 | -13 | i | 1 | -1 | 0 | nt | nt | nt
COc1cccc(/C=N/NC(=O)c2cccc3ccccc23)c1OC | 0 | nt | + | 3 | -1 | 2 | -5 | -60 | 3
O=C1NC[C@H](CC2CCCCC2)N(CC2CCCCC2)C1=O | 0 | nt | i | 0 | 2 | -3 | nt | nt | nt
Cc1nc(NC(=O)c2ccccc2)sc1-c1csc(NCCc2ccccc2)n1 | 0 | 8 | + | -8 | 27 | 40* | -4 | 7 | -15
Cc1cc(OCC(=O)N2CCN(c3ccccc3)CC2)c2c(C)c(C)c(=O)oc2c1 | 0 | 14 | i | 0 | -2 | 1 | nt | nt | nt
Cc1sc2ncnc(Sc3nnnn3-c3ccc(Cl)cc3)c2c1C | -2 | 7 | i | -5 | 0 | 4 | nt | nt | nt
O=C(NCC1CCCO1)C1CCN(C2CCN(C(=O)Cc3ccsc3)CC2)CC1 (stereo not given) | -2 | 1 | i | -23 | 4 | -7 | nt | nt | nt
SMILES | TPT1 inhibitor | UBC9 SUMO inh | Rpn11 inh | SENP1 inh | HNF4A DNA FP | CSN inh | Rpn11 inh conf | MMP-2 inh | Thrombin inh
C/C(=N\NC(=O)C(=O)Nc1ccc(C)c(Cl)c1)c1ccncc1 | 1 | -4 | + | 3 | -2 | 15 | 1 | -36 | -41
CCc1cccc(CC)c1NC(=O)CN1CC(C)SC1=NC1CCCCC1 (stereo not given) | -18 | 4 | + | -3 | 5 | -2 | -13 | -7 | -4
COc1cc(Cl)c(C)cc1NC(=O)CSc1sc2c(O)cc(=O)[nH]c2c1C#N | 8 | 27 | + | -23 | -27 | 22 | -5 | 2 | -22
COc1cc(SC#N)ccc1N=Cc1c(C)[nH]n(-c2ccc(Cl)cc2)c1=O | 8 | 21 | + | 65 | 19 | 5 | 7 | 3 | 6
CC(=O)c1ccc(-n2c(-c3cc(-c4ccco4)[nH]n3)n[nH]c2=S)cc1 | 2 | -3 | i | 2 | -2 | 28 | nt | nt | nt
Cc1cc(/C=C(/C#N)c2nc3ccccc3[nH]2)c(C)n1-c1cc(C(=O)O)cc(C(=O)O)c1 | nt | 31 | i | -29 | -33 | 21 | nt | nt | nt
Cc1ccc(S(=O)(=O)N(C)CC(=O)O/N=C(\N)c2cccc([N+](=O)[O-])c2)cc1 | 1 | -18 | + | 2 | 2 | 0 | 2 | -23 | -3
COc1ccc(/C=C/C(=O)O)cc1S(=O)(=O)N1CCc2ccccc21 | nt | 15 | i | -1 | -6 | 1 | nt | nt | nt
COc1ccc2cc(C#N)c(SCC(=O)N3CC(=O)Nc4ccccc43)nc2c1 | 3 | -8 | + | 19 | -1 | -8 | -4 | -42 | -20
CCN1C(=O)C(NC(C)=O)c2cc(OC)ccc21 (stereo not given) | -5 | 11 | i | 0 | -3 | 2 | nt | nt | nt
COc1cccc(-c2nn(C)c3sc(C(=O)NCCCN(C)Cc4ccccc4)cc23)c1 | -5 | 13 | + | -1 | 1 | 1 | -17 | -10 | -17
